Source: PubChem (Johns Hopkins Ion Channel Center)
Most compounds without a hit are left out; they make up all but 3.8% or so of the library.
KCNK3 inh: human KCNK3 channel inhibition, primary screen; O14649; CHO-KCNK3 thallium flux, FluxOR fluorescence; hits give low values; B-score at 10 µM; 340,000 tested, 0.84% active;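 active = B-score under library mean minus 4 SD, starting fluorescence ratio at most library mean plus 5 SD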;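 note: more negative B-score means stronger inhibition of thallium flux through KCNK3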
KCNQ1 pot: human KCNQ1 channel potentiation or activation; P51787; B-score at 10 µM; CHO-K1 KCNQ1, thallium flux FluxOR fluorescence; hits give high values; 310,000 tested, 0.35% active;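 active = fluorescence ratio B-score, a plate-corrected score, at least three library SD, with initial intensity B-score within 5 SD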
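Doses: Single concentration per compound, DMSO matched to controls | Test system: KCNQ1-transfected CHO-K1 cells | Timing: 90 min dye loading and 20 min compound exposure, both at room temperature | Measured by: Kinetic FluxOR thallium fluorescence, 10-s 1-Hz baseline, 110-s post-stimulus read | Medium: Assay buffer with matched DMSO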
Kir21 inh: inhibitors of mouse Kir2.1 inward-rectifier potassium channel. HEK293-Kir2.1, FluxOR thallium flux fluorescence; hits give low values. B-score at 10 µM. 310,000 tested, 0.85% active. P35561;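 active = fluorescence ratio B-score at or below minus 3 SD of library scores, with starting-brightness B-score within 2 SD, cut at about -4.2 in these data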;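 note: channel flux triggered by added potassium and thallium sulfate stimulus; B-score of peak minus minimum fluorescence over baseline after thallium stimulus; more negative B-score means stronger Kir2.1 block with less thallium influx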
hERG rescue: compounds protecting human hERG from proarrhythmic drug block | 310,000 tested, 0.51% active | AID 1511 | Q12809 | activation (rescue from dofetilide block), less the hit threshold, % at 10 µM | CHO-hERG, FluxOR thallium flux, dofetilide IC70 present;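 active = activation above the mean of controls blocked by dofetilide plus 5 SD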;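 note: thallium influx through hERG after potassium depolarization seen as dye fluorescence rise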
Target sequence (Q12809 whole entry, looked up): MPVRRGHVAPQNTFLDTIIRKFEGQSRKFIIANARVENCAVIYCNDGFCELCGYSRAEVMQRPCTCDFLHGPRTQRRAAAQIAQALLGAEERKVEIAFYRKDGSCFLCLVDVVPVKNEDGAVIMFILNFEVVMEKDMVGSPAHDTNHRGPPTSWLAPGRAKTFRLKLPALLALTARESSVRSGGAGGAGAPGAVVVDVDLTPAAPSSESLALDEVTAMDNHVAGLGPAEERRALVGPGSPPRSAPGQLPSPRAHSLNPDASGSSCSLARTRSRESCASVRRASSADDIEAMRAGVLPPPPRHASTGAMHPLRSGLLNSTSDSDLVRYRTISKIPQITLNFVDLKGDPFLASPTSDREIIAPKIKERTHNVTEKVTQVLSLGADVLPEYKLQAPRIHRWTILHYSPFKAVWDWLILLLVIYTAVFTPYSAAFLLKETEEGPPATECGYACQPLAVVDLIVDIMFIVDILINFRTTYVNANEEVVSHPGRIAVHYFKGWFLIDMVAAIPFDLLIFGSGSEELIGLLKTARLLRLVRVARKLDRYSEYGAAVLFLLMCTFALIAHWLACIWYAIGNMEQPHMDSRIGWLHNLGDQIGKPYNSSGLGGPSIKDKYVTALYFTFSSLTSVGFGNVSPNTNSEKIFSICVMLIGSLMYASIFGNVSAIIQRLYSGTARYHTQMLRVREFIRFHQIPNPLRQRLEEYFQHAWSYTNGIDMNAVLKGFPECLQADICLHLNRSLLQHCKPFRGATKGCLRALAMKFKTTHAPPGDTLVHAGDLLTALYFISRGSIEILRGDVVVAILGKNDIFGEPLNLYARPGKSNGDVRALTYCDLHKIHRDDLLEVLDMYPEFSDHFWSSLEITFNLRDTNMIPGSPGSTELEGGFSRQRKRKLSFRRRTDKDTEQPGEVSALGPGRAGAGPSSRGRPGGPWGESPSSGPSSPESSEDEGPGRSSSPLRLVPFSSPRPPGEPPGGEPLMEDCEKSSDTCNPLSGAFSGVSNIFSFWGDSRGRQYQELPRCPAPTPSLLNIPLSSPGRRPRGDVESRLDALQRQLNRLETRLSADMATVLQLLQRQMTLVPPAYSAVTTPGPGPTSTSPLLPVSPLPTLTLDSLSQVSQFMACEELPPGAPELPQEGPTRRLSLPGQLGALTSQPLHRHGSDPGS
KCNK9 inh: blocks the human KCNK9 two-pore domain potassium channel | 310,000 tested, 1.2% active | B-score at 10 µM | AID 488922 | HEK293 KCNK9, FluxOR thallium flux fluorescence; hits give low values | Q9NPC2;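 active = ratio B-score over 3 SD below the library mean, with starting fluorescence within 5 SD of its mean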;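 note: negative B-score means less thallium flux so channel inhibition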
KCNQ1 block: human KCNQ1 channel inhibition; CHO-K1 KCNQ1, FluxOR thallium flux fluorescence; hits give high values; B-score at 10 µM; 310,000 tested, 1.3% active; AID 2642;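 active = compounds whose thallium flux B-score, printed positive for inhibition, exceeds three library SD while starting fluorescence stays within three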;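 note: channel opened by potassium depolarization with thallium stimulus after 20 min compound exposure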
KCNK9 inh conf: human KCNK9 inhibitor confirmation | 4,900 tested, 43% active | HEK293 KCNK9 cells, FluxOR thallium flux fluorescence | shares compounds with KCNK9 inh | inhibition, % at 10 µM;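 active = thallium signal inhibited by more than 5 SD of the compound-free buffer control wells, on both duplicate plates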;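 note: 0% = assay buffer control wells without compound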
Kir21 sel: tests whether KCNK9 modulators also affect mouse Kir2.1; shares compounds with KCNK9 inh; inhibition, % at 10 µM; 4,900 tested, 4% active; AID 492993; Kir2.1 cells, FluxOR thallium flux fluorescence;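 active = thallium signal drop more than 5 SD beyond the mean of the no-compound control wells, seen in both duplicate plates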;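 note: signal is fluorescence rise after thallium addition divided by baseline fluorescence; plate controls were assay buffer only for no effect and full block by chlorpromazine control for full effect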
HEK293 Tl ctr: second counter-screen for KCNK9 modulators: effect in non-induced cells. AID 492997. inhibition, % at 10 µM. 4,900 tested, 40% active. non-induced KCNK9-HEK293, FluxOR thallium flux. shares compounds with KCNK9 inh;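 active = thallium signal drop beyond 5 SD of the untreated control mean, on both duplicate plates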;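 note: plate controls were buffer only IC0 wells for no effect and SID17386958 at its maximal inhibitory level for full effect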
An asterisk follows results filed as active; i = inactive; . = not tested or not shown.

SMILES	KCNK3 inh	KCNQ1 pot	Kir21 inh	hERG rescue	KCNK9 inh	KCNQ1 block	KCNK9 inh conf	Kir21 sel	HEK293 Tl ctr
COc1ccccc1OCCOc1ccc(/C=C2\C(=N)N3N=C(S(C)(=O)=O)SC3=NC2=O)cc1	i	i	0.49	-25.8	i	i	i	i	i
COc1ccccc1C(=O)COC(=O)c1cccc(S(=O)(=O)N2CCCC2)c1	i	i	1.32	-17.2	i	i	.	.	.
CC(=O)N1N=C(c2ccc(C)cc2)OC1c1ccc(C(C)C)cc1 (centres undefined)	i	i	0.92	-9.0	i	i	i	i	30.0%*
COc1ccc(C(=O)C2CCCN(Cc3cccc4c3OCO4)C2)cc1OC (centres undefined)	i	i	-0.02	-2.1	i	i	i	i	i
Cc1cccc(-c2cnn(-c3ccccc3)c2N)c1	i	i	1.37	-5.2	i	i	.	.	.
O=C(NC(=S)NC1C2CC3CC(C2)CC1C3)C12CC3CC(CC(C3)C1)C2 (centres undefined)	i	i	0.23	-6.9	i	i	i	i	i
Cc1ccc(S(=O)(=O)C(C#N)c2nc3ccccc3nc2N2CCN(C)CC2)cc1 (centres undefined)	i	i	0.52	-7.2	i	i	.	.	.
CC1=NCCN1S(=O)(=O)c1c(C(C)C)cc(C(C)C)cc1C(C)C	i	i	-0.47	-9.8	-8.32*	i	i	i	i
Cc1ccc(/C=N/NC(=O)c2ccccc2OCc2cccc(Br)c2)o1	i	i	-1.33	-11.2	-10.4*	i	30.5%*	i	i
O=[N+]([O-])c1ccc(CSc2nnc(SCc3ccc(Cl)cc3)s2)cc1	i	i	-0.49	0.5	-9.31*	i	45.0%*	i	45.5%*
O=C(NCc1ccccc1Cl)c1ccc2nc[nH]c2c1	i	i	-0.93	-4.8	i	i	.	.	.
COC(=O)c1c(C)oc(C)c1S(=O)(=O)NCc1ccc(OC)cc1	i	i	-2.37	-2.6	i	i	.	.	.
CC12CC3(C)CC(C)(C1)CC(C(=O)NC(=S)NC(C)(C)C)(C2)C3	i	i	-1.56	-8.3	i	i	i	i	i
CCCCOC(=O)Nc1nnc(SCCOc2ccc(C)cc2)s1	i	i	0.7	-12.7	i	i	i	i	i
CCOc1ccccc1C(=O)NCC(=O)Nc1ncccc1C	i	i	0.96	-17.6	i	i	.	.	.
CCC1(c2ccccc2)NC(=O)N(CC(=O)NC2CCCC2)C1=O (centres undefined)	i	.	.	.	.	.	.	.	.
CCOC(=O)c1ccccc1NC(=O)c1c(F)c(F)c(F)c(F)c1F	i	i	0.62	-15.8	i	i	i	i	i
N#Cc1c(N)nc(SCC(=O)C23CC4CC(CC(C4)C2)C3)c(C#N)c1-c1ccc(Cl)cc1	i	i	-0.42	-7.9	i	i	.	.	.
COc1ccc(N2CC(C)Cn3c2nc2c3c(=O)n(Cc3ccc(C)cc3)c(=O)n2C)c(OC)c1 (centres undefined)	i	i	-0.63	-14.7	i	i	i	i	i
